Laboratory results as given in ChEMBL document CHEMBL1157128, “Silica-supported fluoroboric acid (HBF(4)-SiO(2)) catalyzed highly productive synthesis of thiomorpholides as activators of l-asparaginase as well as the antioxidant agent” (Bioorg Med Chem, 2010).
Calls of active or inactive are those of the source. No cut-off for these calls is given here.

What was measured:
[1] = test system: Radical scavenging activity; experiment: Antioxidant activity assessed as DPPH free radical scavenging activity at 1 mM/ml after 30 mins; type: functional
Outline: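 DPPH scavenging assay. 1 mM compound stock was mixed with DPPH in methanol (0.5 mL, 0.3 mM) in a 3 mL total mixture and left at room temperature for 30 min. Absorbance was read at 520 nm. Percent activity was calculated as [1 − OD test/OD control] × 100. BHA served as standard.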

[2] = test system: L-asparaginase (Erwinia carotovora); experiment: Binding affinity to Erwinia carotovora L-asparaginase by spectrophotometry; settings: Pectobacterium carotovorum
[3] = test system: L-asparaginase (Erwinia carotovora); experiment: Ratio of Vmax to Km for Erwinia carotovora L-asparaginase by Lineweaver-Burke plot; settings: Pectobacterium carotovorum

Question: For `Oc1ccccc1CC(=S)N1CCOCC1`, which Activity [1] is on record?
Answer: 36.1%

Question: And the KA [2]?
Answer: 0.625 µM

Question: What about the Vmax/Km [3] of the same compound?
Answer: 4.04

Question: For `S=C(Cc1ccccc1)N1CCOCC1`, which Activity [1] is on record?
Answer: 24.3%

Question: With `S=C(CCCc1ccccc1)N1CCOCC1` as the compound, how does the Activity [1] read?
Answer: 0%

Question: For `S=C(Cc1ccc(Br)cc1)N1CCOCC1`, which Activity [1] is on record?
Answer: 0%

Question: How did the Activity [1] turn out when `Nc1ccccc1CC(=S)N1CCOCC1` was run?
Answer: 0%

Question: For `Cc1ccc(CC(=S)N2CCOCC2)cc1`, which Activity [1] is on record?
Answer: 21.6%

Question: How did the Activity [1] turn out when `COc1ccc(O)c(C(C)(C)C)c1.COc1ccc(O)cc1C(C)(C)C` was run?
Answer: 72.3%

Question: For `S=C(Cc1ccco1)N1CCOCC1`, which Activity [1] is on record?
Answer: 0%

Question: Which Activity [1] does the source give for `COc1ccc(CC(=S)N2CCOCC2)cc1` here?
Answer: 24.3%

Question: What about the Activity [2] of the same compound?
Answer: Active

Question: And the KA [2]?
Answer: 0.0851 µM

Question: And the Vmax/Km [3]?
Answer: 6.25

Question: What does the source list for `COc1ccc(CC(=S)N2CCOCC2)cc1OC`?
Answer: Activity [1]: 32.6%; Activity [2]: Active; KA [2]: 0.985 µM; Vmax/Km [3]: 13.3

Question: Which Activity [1] does the source give for `S=C(Cc1ccc2ccccc2c1)N1CCOCC1` here?
Answer: 0%

Question: Which Activity [1] does the source give for `O=[N+]([O-])c1ccc(CC(=S)N2CCOCC2)cc1` here?
Answer: 0%

Question: `S=C(Cc1ccc(OCc2ccccc2)cc1)N1CCOCC1` was tested. Which Activity [1] did it give?
Answer: 25.9%
